The source made the active and inactive calls. The calls are words filed in the database; no cut-off is given here.
Key:
[1] = target: Glyceraldehyde-3-phosphate dehydrogenase (Homo sapiens) (UniProt P04406); test: Inhibition of human GAPDH assessed as ratio of kinact to Ki by Kitz-Wilson double-reciprocal plot at pH 7.4
[2] = target: Glyceraldehyde-3-phosphate dehydrogenase (Plasmodium falciparum) (UniProt Q8T6B1); test: Inhibition of unmodified recombinant Plasmodium falciparum GAPDH at 200 uM measured after overnight incubation by mass spectroscopy in presence of trypsin
Chain of Glyceraldehyde-3-phosphate dehydrogenase (Plasmodium falciparum) (Q8T6B1 as listed by the source): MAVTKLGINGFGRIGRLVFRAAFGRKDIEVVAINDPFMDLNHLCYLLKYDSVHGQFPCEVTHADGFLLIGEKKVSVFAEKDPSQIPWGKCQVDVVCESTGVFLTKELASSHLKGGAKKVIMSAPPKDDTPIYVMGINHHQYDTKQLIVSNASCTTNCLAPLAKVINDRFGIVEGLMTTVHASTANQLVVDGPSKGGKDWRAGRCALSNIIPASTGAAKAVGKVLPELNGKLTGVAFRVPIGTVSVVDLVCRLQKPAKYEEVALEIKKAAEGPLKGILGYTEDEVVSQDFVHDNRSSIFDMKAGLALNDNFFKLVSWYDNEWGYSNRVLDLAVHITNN
Outline: (§1)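 Pf GAPDH incubated overnight with inhibitor at 200 μM. MALDI-TOF on undigested protein (double-layer CHCA matrix) or on tryptic digests (thin-layer CHCA), with MS/MS. Cys alkylation checked by 1 h treatment of 20 μM enzyme with 10-fold excess iodoacetamide before analysis.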

[3] = target: Glyceraldehyde-3-phosphate dehydrogenase (Plasmodium falciparum) (UniProt Q8T6B1); test: Inhibition of recombinant Plasmodium falciparum GAPDH expressed in Escherichia coli assessed as ratio of kinact to Ki by Kitz-Wilson double-reciprocal plot
Outline: (§2)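 Pf GAPDH incubated with inhibitor, aliquots withdrawn over time for activity assay; control enzyme kept without inhibitor under the same conditions. Activity normalized to the inhibitor-free value. Time courses fitted to a sum of two exponential decays. kobs obtained by fitting residual activity versus incubation time to a mechanism-based inhibition equation (kinact, Ki). Duplicates.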

[4] = target: Glyceraldehyde-3-phosphate dehydrogenase (Plasmodium falciparum) (UniProt Q8T6B1); test: Inhibition of undigested recombinant Plasmodium falciparum GAPDH at 200 uM measured after overnight incubation by mass spectroscopy; outline: as §1
[5] = target: Glyceraldehyde-3-phosphate dehydrogenase (Plasmodium falciparum) (UniProt Q8T6B1); test: Inhibition of recombinant Plasmodium falciparum GAPDH expressed in Escherichia coli by time course assay; outline: as §2
[6] = target: Glyceraldehyde-3-phosphate dehydrogenase (Plasmodium falciparum) (UniProt Q8T6B1); test: Inhibition of recombinant Plasmodium falciparum GAPDH expressed in Escherichia coli at 50 to 200 uM by time course assay; conditions: TDE = time-dependent effect; outline: as §2
[7] = target: Glyceraldehyde-3-phosphate dehydrogenase (Plasmodium falciparum) (UniProt Q8T6B1); test: Irreversible inhibition of recombinant Plasmodium falciparum GAPDH expressed in Escherichia coli by time course assay
Outline: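 Pf GAPDH was incubated with inhibitor at 50–300 μM, and enzyme activity was assayed over the incubation time. Activity was normalized to the same enzyme kept under identical conditions without inhibitor. Residual-activity time courses were fitted to a sum of two exponential decays. kobs was obtained by fitting the mechanism-based inhibition equation, giving kinact and Ki. Experiments were done in duplicate.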

[8] = target: Glyceraldehyde-3-phosphate dehydrogenase (Plasmodium falciparum) (UniProt Q8T6B1); test: Inhibition of recombinant Plasmodium falciparum GAPDH expressed in Escherichia coli by UV-vis spectroscopy
Outline: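 Enzyme at 400 μM incubated with inhibitor. Absorption spectra recorded until reaction completion to follow loss of the Racker band.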

[9] = target: Glyceraldehyde-3-phosphate dehydrogenase (Plasmodium falciparum) (UniProt Q8T6B1); test: Inhibition of recombinant Plasmodium falciparum GAPDH expressed in Escherichia coli at 50 to 300 uM by time course assay; outline: as §2

Chain of Glyceraldehyde-3-phosphate dehydrogenase (Homo sapiens) (P04406 2-335 limits assumed): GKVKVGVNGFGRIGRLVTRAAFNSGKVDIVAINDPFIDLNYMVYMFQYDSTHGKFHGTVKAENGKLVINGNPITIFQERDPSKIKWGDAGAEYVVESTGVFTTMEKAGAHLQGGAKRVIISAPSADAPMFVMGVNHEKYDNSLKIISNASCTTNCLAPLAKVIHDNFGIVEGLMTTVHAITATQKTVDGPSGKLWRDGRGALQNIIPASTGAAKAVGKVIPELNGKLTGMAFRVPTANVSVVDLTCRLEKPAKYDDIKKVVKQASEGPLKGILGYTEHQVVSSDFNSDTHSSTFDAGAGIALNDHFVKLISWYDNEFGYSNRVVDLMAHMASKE

SMILES	Ratio [1]	inhibition [2]	Ratio [3]	inhibition [4]	inhibition [5]	inhibition [6]	inhibition [7]	inhibition [8]	inhibition [9]
C=CC(N)=O	0.053 M⁻¹ s⁻¹								
C=CC=O	297 M⁻¹ s⁻¹								
COC(=O)[C@@H](N)[C@@H]1CC(Br)=NO1		Active	10.7 M⁻¹ s⁻¹	Active	Dose-dependent effect	tde			
N[C@H](C(=O)O)[C@@H]1CC(Br)=NO1			0.7 M⁻¹ s⁻¹		Dose-dependent effect	tde	Active		
N[C@H](C(=O)O)[C@@H]1CC(Cl)=NO1					Dose-dependent effect	tde	Active		
N[C@H](C(=O)OCc1ccccc1)[C@@H]1CC(Br)=NO1			6.6 M⁻¹ s⁻¹	Active	Dose-dependent effect	tde			
O=C(N[C@H](C(=O)O)[C@@H]1CC(Br)=NO1)OCc1ccccc1		Active	2.6 M⁻¹ s⁻¹		Dose-dependent effect	tde			
BrC1=NOC(c2ccccc2)C1 (racemic)			10.3 M⁻¹ s⁻¹		Dose-dependent effect	tde	Active	Active	
BrC1=NOC(c2ccncc2)C1 (racemic)			0.47 M⁻¹ s⁻¹		Dose-dependent effect	tde			
CC(C)(C)OC(=O)N1CC2ON=C(Br)C2C1 (racemic)			4.8 M⁻¹ s⁻¹		Dose-dependent effect	tde			
CC(C)(C)OC(=O)NCC1CC(Br)=NO1 (racemic)			2.9 M⁻¹ s⁻¹	Active	Dose-dependent effect				Active
ClC1=NOC(c2ccccc2)C1 (racemic)					Dose-dependent effect	tde	Active		
O=C(O)CC1CC(Br)=NO1 (racemic)			0.7 M⁻¹ s⁻¹		Dose-dependent effect	tde			
Oc1ccc(C2CC(Br)=NO2)cc1 (racemic)			3.1 M⁻¹ s⁻¹		Dose-dependent effect	tde			
